Experimental data of several laboratories.
Each line is one published result; the experiments were not run side by side.
Target: Casein kinase I isoform delta (CSNK1D, Homo sapiens, UniProt P48730)

COc1cnc(Nc2cccc(S(N)(=O)=O)c2)nc1N1CCN(c2ccccc2)C(=O)C1  remaining binding (binding, competition with immobilised ligand; 1 µM): 98%
CNCc1ccccc1-c1csc([C@@H](C)Nc2nc(C)nc3cc(OC)c(OC)cc23)c1  remaining binding (cell-free assay, competition with immobilised ligand; 1 µM): 82%
N[C@@H]1CCN(c2nccc(-c3cnn4ncccc34)n2)C1  remaining binding (binding; 1 µM): 14%
FC(F)(F)Oc1cccc(-c2cnc3ccc(-c4ccncc4)nn23)c1  remaining binding (cell-free assay, competition with immobilised ligand; 5 µM): 56%
O=C(c1ccc(Nc2ncc(Cl)c(-c3cc4ccccc4s3)n2)cc1)N1CCC(N2CCCC2)CC1  remaining binding (binding, competition with immobilised ligand; 1 µM): 100%
Cc1c(NC(=O)c2cc(C(N)=O)nc3cc(F)ccc23)c(C(F)(F)F)nn1Cc1ccc(C(C)(C)C)cc1  remaining binding (cell-free assay, competition with immobilised ligand; 1 µM): 81%
CN(CCCC(F)(F)F)c1nccc(-c2cnn3ncccc23)n1  remaining binding (binding; 1 µM): 100%
c1cncc(-c2cccc(Nc3nccc(NC4CCCCC4)n3)c2)c1  remaining binding (binding, competition with immobilised ligand; 10 µM): 55%
Cc1cnc(Nc2ccc(C(=O)N3CCC(N4CCCC4)CC3)cc2)nc1-c1cc2ccccc2s1  remaining binding (binding, competition with immobilised ligand; 1 µM): 100%
Cc1cnn2ncc(-c3ccnc(N(C)C)n3)c2c1  remaining binding (binding; 1 µM): 69%
N#Cc1ccccc1CSc1nnc2c(n1)[nH]c1ccccc12  remaining binding (binding, competition with immobilised ligand; 10 µM): 86%
CNC(=O)Nc1ccc2c(c1)CC[C@@]21OC(=O)N(CC(=O)N(Cc2ccc(F)cc2)[C@@H](C)C(F)(F)F)C1=O  remaining binding (cell-free assay, competition with immobilised ligand; 1 µM): 99%
CC(C)(C)c1ccc(-c2nc(CBr)nn2-c2cccc(O)c2)cc1  remaining binding (cell-free assay, competition with immobilised ligand; 10 µM): 82%
C[C@@H](c1ccc(-n2cnc3c(N)ncnc32)cc1)N1CCc2nn(C)c(Cc3ccccc3)c2C1=O  remaining binding (binding, competition with immobilised ligand; 0.1 µM): 76%
COC(=O)Nc1nc2ccc(C(=O)c3ccccc3)cc2[nH]1  remaining binding (cell-free assay, competition with immobilised ligand; 10 µM): 36%
CNC(=O)Nc1ccc2c(c1)[C@@]1(CC2)OC(=O)N(CC(=O)N(Cc2ccc(F)cc2)[C@@H](C)C(F)(F)F)C1=O  remaining binding (cell-free assay, competition with immobilised ligand; 1 µM): 100%
C[C@H]1CCN(c2nccc(-c3cnn4ncccc34)n2)C1  remaining binding (binding; 1 µM): 71%
CN(C)CC#Cc1ccc(OCCCc2sc(N3CCc4cccc(C(=O)Nc5nc6ccccc6s5)c4C3)nc2C(=O)O)c(F)c1  remaining binding (cell-free assay, competition with immobilised ligand; 1 µM): 95%
O=C(NCCCN1CCOCC1)c1ccc(Nc2ncc(Cl)c(-c3ccc(Cl)s3)n2)cc1  remaining binding (binding, competition with immobilised ligand; 1 µM): 100%
CN(C)c1nccc(-c2cnc3ncccn23)n1  remaining binding (binding; 1 µM): 57%
C[C@@H]1CN(c2cc(-c3n[nH]c4ccc(OC5(C)CC5)cc34)ncn2)C[C@H](C)O1  remaining binding (cell-free assay, competition with immobilised ligand; 0.1 µM): 80%
c1cnn2ncc(-c3ccnc(N4CCC45COC5)n3)c2c1  remaining binding (binding; 1 µM): 41%
CCOCCn1cc(C(=O)Nc2ccc(-n3nc(-c4cccnc4)cc3C(F)(F)F)cn2)ccc1=O  remaining binding (cell-free assay, competition with immobilised ligand; 1 µM): 100%
O=C(NCC1CCOCC1)c1n[nH]cc1NC(=O)c1c(F)cccc1F  remaining binding (binding, competition with immobilised ligand; 1 µM): 77%
